Experimental findings from ChEMBL document CHEMBL4004832, “Synthesis, surfactant properties and antimicrobial activities of methyl glycopyranoside ethers” (2017) are described below.

What is called MIC is the lowest concentration found to suppress growth.

≈ marks a conversion by molar mass, not a printed value.

The test system of experiment [1] is Staphylococcus aureus. Put plainly: Antibacterial activity against Staphylococcus aureus ATCC 29213 after 18 hrs by broth microdilution assay. Format: functional. The conditions noted are these: ATCC 29213, 18 h. The essentials:
(§1)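 Broth MIC testing on Gram-positive strains followed CLSI M100-S17 recommendations. […] Values are in mmol/L. Amoxicillin was the control for Listeria and Enterococcus strains and oxacillin for S. aureus strains.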
(In general: In broth dilution the organism is exposed to a series of concentrations in liquid medium.)

The subject of experiment [2] is Listeria monocytogenes. The experiment can be described thus: Bactericidal activity against Listeria monocytogenes CIP 103575 after 18 hrs by broth microdilution assay. It is filed as functional. The method in brief: (§2)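 MBC is the lowest concentration giving at least 99.9% reduction of the initial inoculum. Values are in mmol/L.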
The test system of experiment [3] is Enterococcus faecalis. The experiment can be described thus: Antibacterial activity against Enterococcus faecalis ATCC 29212 after 18 hrs by broth microdilution assay. Particulars: ATCC 29212, 18 h. Format: functional. The method in brief: as §1
Experiment [4] relates to Enterococcus faecalis. The experiment can be described thus: Bactericidal activity against Enterococcus faecalis ATCC 29212 after 18 hrs by broth microdilution assay. Format: functional. The essentials: as §2
The nature of experiment [5]: Surfactant property of the compound in water assessed as critical micelle concentration or minimal hydrotropic concentration by platinum rod based tensiometric method. The method in brief:
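Surface tension of aqueous solutions was measured by a rod method based on the Wilhelmy plate. Water was progressively concentrated with a stock surfactant solution at constant volume. At each concentration, readings continued until stable (SD of the last 5 values 0.2 mN/m). MHC or CMC and the plateau γsat were taken from the tension vs concentration curves.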

For experiment [6], the system named is Listeria monocytogenes. Put plainly: Antibacterial activity against Listeria monocytogenes CIP 103575 after 18 hrs by broth microdilution assay. It is filed as functional. Particulars: CIP 103575, 18 h. The essentials: as §1
In experiment [7] the test system is Staphylococcus aureus. Put plainly: Bactericidal activity against Staphylococcus aureus ATCC 29213 after 18 hrs by broth microdilution assay. It is filed as functional. The essentials: as §2
Experiment [8] has as its system Enterococcus faecium. The experiment can be described thus: Antibacterial activity against […] Enterococcus faecium isolate 0151850763 after 18 hrs by broth microdilution assay. It is filed as functional. Particulars: isolate 0151850763, 18 h. The essentials: (§3)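 Enterococcus faecium strains (reference, clinical isolates, VanA isolate) tested by MIC following CLSI recommendations (M100-S17), with amoxicillin as control. […] Values are expressed in mmol/L.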

Experiment [9] relates to Staphylococcus aureus. Put plainly: Antibacterial activity against methicillin-resistant Staphylococcus aureus Mu3 after 18 hrs by broth microdilution assay. It is filed as functional. Particulars: Mu3, 18 h. The essentials: (§4)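 Staphylococcus aureus reference strains and methicillin- and daptomycin-resistant isolates tested by MIC according to CLSI guidance (M100-S17), with oxacillin as control. The endpoint is the lowest concentration with no growth in all replicates versus a negative control at 18 h. Values are reported in mmol/L.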

Experiment [10] relates to Staphylococcus aureus. Put plainly: Antibacterial activity against methicillin-resistant Staphylococcus aureus isolate HT 2004-0012 after 18 hrs by broth microdilution assay. It is filed as functional. The conditions noted are these: isolate HT 2004-0012, 18 h. The method in brief: as §4
Experiment [11] deals with Staphylococcus aureus. The experiment can be described thus: Antibacterial activity against methicillin-resistant Staphylococcus aureus isolate LY 1999-0053 after 18 hrs by broth microdilution assay. Format: functional. The conditions noted are these: isolate LY 1999-0053, 18 h. The essentials: as §4
For experiment [12], the system named is Listeria monocytogenes. Put plainly: Antibacterial activity against Listeria monocytogenes isolate 015170199001 after 18 hrs by broth microdilution assay. It is filed as functional. Particulars: isolate 015170199001, 18 h. The essentials:
as §1

Experiment [13] concerns Listeria monocytogenes. The experiment can be described thus: Antibacterial activity against Listeria monocytogenes isolate 015181840701 after 18 hrs by broth microdilution assay. It is filed as functional. Particulars: isolate 015181840701, 18 h. The method in brief: as §1
In experiment [14] the test system is Staphylococcus aureus. The experiment can be described thus: Antibacterial activity against methicillin-resistant Staphylococcus aureus isolate HT 2002-0417 after 18 hrs by broth microdilution assay. It is filed as functional. The conditions noted are these: isolate HT 2002-0417, 18 h. The essentials:
as §4

Experiment [15] relates to Staphylococcus aureus. The experiment can be described thus: Antibacterial activity against methicillin-resistant Staphylococcus aureus LAC USA300 after 18 hrs by broth microdilution assay. Format: functional. The method in brief: as §4
Experiment [16] has as its system Enterococcus faecium. Put plainly: Antibacterial activity against Enterococcus faecium isolate 015205731401 after 18 hrs by broth microdilution assay. It is filed as functional. The conditions noted are these: isolate 015205731401, 18 h. The method in brief:
as §1

Experiment [17] has as its system Staphylococcus aureus. The experiment can be described thus: Antibacterial activity against Staphylococcus aureus ATCC 25923 after 18 hrs by broth microdilution assay. Particulars: ATCC 25923, 18 h. Format: functional. The essentials: as §4
Experiment [18] concerns Enterococcus faecium. The experiment can be described thus: Antibacterial activity against Enterococcus faecium CIP 103510 after 18 hrs by broth microdilution assay. The conditions noted are these: CIP 103510, 18 h. It is filed as functional. The method in brief: as §3
Experiment [19] relates to Enterococcus faecium. The experiment can be described thus: Antibacterial activity against Enterococcus faecium isolate 015205261801 after 18 hrs by broth microdilution assay. Format: functional. Particulars: isolate 015205261801, 18 h. The method in brief:
as §3

Experiment [20] relates to Staphylococcus aureus. The experiment can be described thus: Antibacterial activity against daptomycin-resistant Staphylococcus aureus isolate ST 2015-0989 after 18 hrs by broth microdilution assay. The conditions noted are these: isolate ST 2015-0989, 18 h. Format: functional. The essentials: as §4
In experiment [21] the test system is Enterococcus faecalis. The experiment can be described thus: Antibacterial activity against Enterococcus faecalis isolate 015206179901 after 18 hrs by broth microdilution assay. It is filed as functional. The conditions noted are these: isolate 015206179901, 18 h. The essentials:
as §1

Experiment [22] concerns Listeria monocytogenes. Put plainly: Antibacterial activity against Listeria monocytogenes isolate 015189074801 after 18 hrs by broth microdilution assay. It is filed as functional. Particulars: isolate 015189074801, 18 h. The method in brief: as §1
The test system of experiment [23] is Staphylococcus aureus. Put plainly: Antibacterial activity against daptomycin-resistant Staphylococcus aureus isolate ST 2015-0188 after 18 hrs by broth microdilution assay. It is filed as functional. The conditions noted are these: isolate ST 2015-0188, 18 h. The method in brief:
as §4

For experiment [24], the system named is Staphylococcus aureus. The experiment can be described thus: Antibacterial activity against daptomycin-resistant Staphylococcus aureus isolate ST 2014-1288 after 18 hrs by broth microdilution assay. Format: functional. The conditions noted are these: isolate ST 2014-1288, 18 h. The essentials:
as §4

Experiment [25] relates to Staphylococcus aureus. Put plainly: Antibacterial activity against methicillin-resistant Staphylococcus aureus isolate HT 2006-1004 after 18 hrs by broth microdilution assay. It is filed as functional. Particulars: isolate HT 2006-1004, 18 h. The method in brief:
as §4

As to `CCCCCCCCCCOC[C@H]1O[C@H](OC)[C@H](O)[C@@H](O)[C@@H]1O`, the MIC with Staphylococcus aureus [1] stood at 2000 µM (≈ 669 µg/mL); in the experiment on Enterococcus faecalis [3], 500 µM (≈ 167 µg/mL); in the experiment with Listeria monocytogenes [6] it was 500 µM (≈ 167 µg/mL). Also, the “MBC<=99.9” value amounted to 500 µM (≈ 167 µg/mL) against Listeria monocytogenes [2], 500 µM (≈ 167 µg/mL) with Enterococcus faecalis [4] and 2000 µM (≈ 669 µg/mL) against Staphylococcus aureus [7]. Besides, the CMC in experiment [5] stood at 0.277 mmol/L.
As to `CCCCCCCCCCCCOC[C@H]1O[C@H](OC)[C@H](O)[C@@H](O)[C@H]1O`, the minimum inhibitory concentration (MIC) was 350 µM (≈ 127 µg/mL) against Enterococcus faecium [8]; more than 710 µM against Staphylococcus aureus [9]; more than 710 µM in the experiment on Staphylococcus aureus [1]; more than 710 µM in the experiment with Staphylococcus aureus [10]; more than 710 µM in the experiment with Staphylococcus aureus [11]; 180 µM (≈ 65.3 µg/mL) in the experiment on Listeria monocytogenes [12]. Moreover, the minimum inhibitory concentration (MIC) against Listeria monocytogenes [13] is 180 µM (≈ 65.3 µg/mL); with Staphylococcus aureus [14], more than 710 µM; in the experiment with Staphylococcus aureus [15] it was more than 710 µM; with Enterococcus faecium [16], 90 µM (≈ 32.6 µg/mL); against Staphylococcus aureus [17], more than 710 µM; against Enterococcus faecium [18], more than 710 µM. In addition, the minimal inhibitory concentration (MIC) was 20 µM (≈ 7.25 µg/mL) with Enterococcus faecium [19]; more than 710 µM in the experiment with Staphylococcus aureus [20]; 180 µM (≈ 65.3 µg/mL) against Enterococcus faecalis [3]; 180 µM (≈ 65.3 µg/mL) against Enterococcus faecalis [21]; 180 µM (≈ 65.3 µg/mL) with Listeria monocytogenes [22]; 180 µM (≈ 65.3 µg/mL) in the experiment with Listeria monocytogenes [6]. The MIC with Staphylococcus aureus [23], against Staphylococcus aureus [24] and with Staphylococcus aureus [25] was more than 710 µM throughout. For the same molecule, the CMC in [5] came out at 0.47 mmol/L.
